Test results reported in ChEMBL document CHEMBL2417506, “Synthesis and antiprotozoal activity of original porphyrin precursors and derivatives” (Eur J Med Chem, 2013).
Activity calls are given as the source filed them. The rule behind the calls is not given here.

Experiments:
[1] = tested on: Plasmodium berghei; assay: Antimalarial activity against chloroquine-sensitive Plasmodium berghei NK-173 infected in Swiss albino mouse assessed as host survival at 100 mg/kg, ip bid for 3 days measured on day 30; format: functional; settings: NK-173, ip, route intraperitoneal
Summary of the method: (§1)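 Female Swiss albino mice (18–20 g) were infected i.v. on day 0 with 10^6 parasitized RBC in 0.2 ml PBS from a donor mouse, in groups of 10. Dosing was i.p. over days 0–3 and stopped if toxicity appeared. Chloroquine control was 100 µmoles/kg. Giemsa tail smears and RBC counts were taken on days 4, 7, 8, 9, 10 and 14. Mice were followed for deaths.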

[2] = tested on: Mus musculus; assay: Toxicity in chloroquine-sensitive Plasmodium berghei NK-173 infected Swiss albino mouse assessed as mortality at 38.5 mg/kg, ip administered 4 times per day for 3 days measured up to 4 days; format: organism-based; parameters: dose 38.5 mg/kg, route intraperitoneal; settings: in vivo; summary of the method: as §1
[3] = tested on: Mus musculus; assay: Toxicity in chloroquine-sensitive Plasmodium berghei NK-173 infected Swiss albino mouse assessed as mortality at 38.5 mg/kg, ip qd for 3 days measured up to 4 days; format: organism-based; parameters: dose 38.5 mg/kg, route intraperitoneal; settings: in vivo; summary of the method: as §1
[4] = tested on: Mus musculus; assay: Toxicity in chloroquine-sensitive Plasmodium berghei NK-173 infected Swiss albino mouse assessed as mortality at 76.9 mg/kg, ip qd for 3 days measured up to 4 days; format: organism-based; parameters: dose 76.9 mg/kg, route intraperitoneal; settings: in vivo; summary of the method: as §1
[5] = tested on: Mus musculus; assay: Toxicity in chloroquine-sensitive Plasmodium berghei NK-173 infected Swiss albino mouse assessed as death day at 100 mg/kg, ip bid for 3 days measured up to 4 days; format: organism-based; parameters: dose 100 mg/kg, route intraperitoneal; settings: in vivo; summary of the method: as §1
[6] = tested on: Plasmodium berghei; assay: Antimalarial activity against chloroquine-sensitive Plasmodium berghei NK-173 infected in Swiss albino mouse assessed as quantal survival at 38.5 mg/kg, ip administered 4 times per day for 3 days measured on day 14; format: functional, organism-based; parameters: dose 38.5 mg/kg; summary of the method: as §1
[7] = tested on: Plasmodium berghei; assay: Antimalarial activity against chloroquine-sensitive Plasmodium berghei NK-173 infected in Swiss albino mouse assessed as quantal survival at 38.5 mg/kg, ip qd for 3 days measured on day 14; format: functional, organism-based; parameters: dose 38.5 mg/kg; summary of the method: as §1
[8] = tested on: Plasmodium berghei; assay: Antimalarial activity against chloroquine-sensitive Plasmodium berghei NK-173 infected in Swiss albino mouse assessed as quantal survival at 76.9 mg/kg, ip qd for 3 days measured on day 14; format: functional, organism-based; parameters: dose 76.9 mg/kg; summary of the method: as §1
[9] = tested on: Plasmodium berghei; assay: Antimalarial activity against chloroquine-sensitive Plasmodium berghei NK-173 infected in Swiss albino mouse assessed as quantal survival at 100 mg/kg, ip bid for 3 days measured on day 14; format: functional, organism-based; parameters: dose 100 mg/kg; summary of the method: as §1
[10] = tested on: Plasmodium berghei; assay: Antimalarial activity against chloroquine-sensitive Plasmodium berghei NK-173 infected in Swiss albino mouse assessed as quantal survival at 38.5 mg/kg, ip qd for 3 days measured on day 10; format: functional, organism-based; parameters: dose 38.5 mg/kg; summary of the method: as §1
[11] = tested on: Plasmodium berghei; assay: Antimalarial activity against chloroquine-sensitive Plasmodium berghei NK-173 infected in Swiss albino mouse assessed as quantal survival at 76.9 mg/kg, ip qd for 3 days measured on day 10; format: functional, organism-based; parameters: dose 76.9 mg/kg; summary of the method: as §1
[12] = tested on: Plasmodium berghei; assay: Antimalarial activity against chloroquine-sensitive Plasmodium berghei NK-173 infected in Swiss albino mouse assessed as quantal survival at 38.5 mg/kg, ip qd for 3 days measured on day 9; format: functional, organism-based; parameters: dose 38.5 mg/kg; summary of the method: as §1
[13] = tested on: Plasmodium berghei; assay: Antimalarial activity against chloroquine-sensitive Plasmodium berghei NK-173 infected in Swiss albino mouse assessed as quantal survival at 38.5 mg/kg, ip administered 4 times per day for 3 days measured on day 8; format: functional, organism-based; parameters: dose 38.5 mg/kg; summary of the method: as §1
[14] = tested on: Plasmodium berghei; assay: Antimalarial activity against chloroquine-sensitive Plasmodium berghei NK-173 infected in Swiss albino mouse assessed as quantal survival at 38.5 mg/kg, ip administered 4 times per day for 3 days measured on day 7; format: functional, organism-based; parameters: dose 38.5 mg/kg; summary of the method: as §1
[15] = tested on: Plasmodium berghei; assay: Antimalarial activity against chloroquine-sensitive Plasmodium berghei NK-173 infected in Swiss albino mouse assessed as quantal survival at 76.9 mg/kg, ip qd for 3 days measured on day 7; format: functional, organism-based; parameters: dose 76.9 mg/kg; summary of the method: as §1
[16] = tested on: Plasmodium berghei; assay: Antimalarial activity against chloroquine-sensitive Plasmodium berghei NK-173 infected in Swiss albino mouse assessed as quantal survival at 38.5 mg/kg, ip qd for 3 days measured on day 7; format: functional, organism-based; parameters: dose 38.5 mg/kg; summary of the method: as §1
[17] = tested on: Plasmodium berghei; assay: Antimalarial activity against chloroquine-sensitive Plasmodium berghei NK-173 infected in Swiss albino mouse assessed as reduction parasitemia at 38.5 mg/kg, ip qd […] by Giemsa staining relative to control; format: functional; parameters: scale not given: the % may be the effect or the level left; settings: route intraperitoneal
Summary of the method: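 Four-day Peters test in female Swiss albino mice (18–20 g), groups of 10. Infected i.v. on day 0 with 10^6 parasitized RBC in 0.2 ml PBS, then dosed i.p. on days 0–3, stopped if toxicity appeared. Parasitemia read from Giemsa-stained tail-blood smears and reported as % reduction at day 4.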

[18] = tested on: Plasmodium berghei; assay: Antimalarial activity against chloroquine-sensitive Plasmodium berghei NK-173 infected in Swiss albino mouse assessed as reduction parasitemia at 76.9 mg/kg, […] by Giemsa staining relative to control; format: functional; parameters: scale not given: the % may be the effect or the level left; settings: route intraperitoneal
[19] = tested on: Plasmodium falciparum; assay: Antimalarial activity against Plasmodium falciparum 3D7 infected in human O positive erythrocytes assessed as reduction of parasite growth after 24 to 44 hrs by Giemsa staining; format: functional, organism-based
Summary of the method: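 Sorbitol-synchronized ring-stage 3D7 parasites in O+ erythrocytes (5% v/v suspension, 0.5% parasitemia) exposed to compounds from DMSO stock for 44 h at 37 °C. Growth measured by pLDH ELISA after freeze-thaw hemolysis and by Giemsa thin smears at 24 and 44 h, counting at least 5000 erythrocytes. Expressed as % reduction against medium-only control.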

[20] = Cytotoxicity against Swiss mouse peritoneal macrophages at 20 uM after 5 days by MTT assay; format: cell-based, Peritoneal macrophage cell
Summary of the method: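 Thioglycolate-elicited peritoneal macrophages from female Swiss mice, 5 × 10^4/well in RPMI 1640 with 10% FCS, 25 mM Hepes and 2 mM L-glutamine. Washed at 4 h to remove fibroblasts. Drug-containing medium added at 48 h, stopped at day 5. Viability read by MTT.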

[21] = tested on: Trypanosoma brucei brucei; assay: Trypanocidal activity against Trypanosoma brucei brucei by drug incubation infectivity test; format: functional; settings: read-out: MEC
[22] = tested on: Leishmania donovani; assay: Antileishmanial activity against amastigotes forms of Leishmania donovani MHOM/ET/67/HU3 infected in Swiss mouse peritoneal macrophages at 20 uM after 5 days; format: functional, organism-based
Summary of the method: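 Peritoneal macrophages from female Swiss mice (18–20 g) infected after 24 h with stationary-phase L. donovani promastigotes at 10 parasites per macrophage. Free promastigotes removed at 18 h, then amastigotes treated. Medium with drug renewed at 48 h, stopped at day 5. Percentage of infected macrophages scored microscopically after Giemsa staining. Run in triplicate.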

[23] = tested on: Leishmania donovani; assay: Antileishmanial activity against promastigote forms of Leishmania donovani MHOM/ET/67/HU3 after 3 days by MTT assay; format: functional, organism-based; settings: MHOM/ET/67/HU3, 72 h
Summary of the method: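 Log-phase promastigotes at 10^6 cells/mL in supplemented M-199. Serial dilutions gave final concentrations of 100 µM to 50 nM, in triplicate. Incubated 3 days at 27 °C, dark, 5% CO2. Viability read by MTT reduction, with Triton X100/HCl lysis and absorbance at 570 nm. IC50 ± SD.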

[24] = tested on: Plasmodium berghei; assay: Antimalarial activity against chloroquine-sensitive Plasmodium berghei NK-173 infected in Swiss albino mouse assessed as host survival at 38.5 mg/kg, ip administered 4 times per day for 3 days measured on day 30; format: functional; settings: NK-173, ip, route intraperitoneal; summary of the method: as §1
[25] = tested on: Plasmodium berghei; assay: Antimalarial activity against chloroquine-sensitive Plasmodium berghei NK-173 infected in Swiss albino mouse assessed as host survival at 38.5 mg/kg, ip qd for 3 days measured on day 30; format: functional; settings: NK-173, ip, route intraperitoneal; summary of the method: as §1
[26] = tested on: Plasmodium berghei; assay: Antimalarial activity against chloroquine-sensitive Plasmodium berghei NK-173 infected in Swiss albino mouse assessed as host survival at 76.9 mg/kg, ip qd for 3 days measured on day 30; format: functional; settings: NK-173, ip, route intraperitoneal; summary of the method: as §1

COc1cc(-c2c3nc(c(N4C(=O)CC[C@H]4C(=O)O)c4ccc([nH]4)c(-c4cc(OC)c(OC)c(OC)c4)c4nc(cc5ccc2[nH]5)C=C4)C=C3)cc(OC)c1OC
survival at 100 mg/kg [1]: 0%
Activity [2]: Non-toxic
Activity [3]: Non-toxic
Activity [4]: Non-toxic
Time [5]: 2 days
Survival [6]: inactive
Survival [7]: inactive
Survival [8]: inactive
Survival [9]: inactive
Survival [10]: inactive
Survival [11]: inactive
Survival [12]: inactive
Survival [13]: Active
Survival [14]: Active
Survival [15]: Active
Survival [16]: Active
Activity [17]: 0%
Activity [18]: 40%
IC50 [19]: 0.02 µM
CC50 at 120 h [20]: > 100 µM
minimal effective concentration [21]: 25 µM
Activity [22]: inactive
IC50 [23]: 57.2 µM
survival at 38.5 mg/kg [24]: 0%
survival at 38.5 mg/kg [25]: 0%
survival at 76.9 mg/kg [26]: 0%
